Measured values from different studies.
Lines come from different studies, so protocols differ.
Target: MAP/microtubule affinity-regulating kinase 4 (MARK4, Homo sapiens, UniProt Q96L34)
Read-out: enzyme activity
Mode: inhibitor
Residues used in one study (Q96L34 1-752): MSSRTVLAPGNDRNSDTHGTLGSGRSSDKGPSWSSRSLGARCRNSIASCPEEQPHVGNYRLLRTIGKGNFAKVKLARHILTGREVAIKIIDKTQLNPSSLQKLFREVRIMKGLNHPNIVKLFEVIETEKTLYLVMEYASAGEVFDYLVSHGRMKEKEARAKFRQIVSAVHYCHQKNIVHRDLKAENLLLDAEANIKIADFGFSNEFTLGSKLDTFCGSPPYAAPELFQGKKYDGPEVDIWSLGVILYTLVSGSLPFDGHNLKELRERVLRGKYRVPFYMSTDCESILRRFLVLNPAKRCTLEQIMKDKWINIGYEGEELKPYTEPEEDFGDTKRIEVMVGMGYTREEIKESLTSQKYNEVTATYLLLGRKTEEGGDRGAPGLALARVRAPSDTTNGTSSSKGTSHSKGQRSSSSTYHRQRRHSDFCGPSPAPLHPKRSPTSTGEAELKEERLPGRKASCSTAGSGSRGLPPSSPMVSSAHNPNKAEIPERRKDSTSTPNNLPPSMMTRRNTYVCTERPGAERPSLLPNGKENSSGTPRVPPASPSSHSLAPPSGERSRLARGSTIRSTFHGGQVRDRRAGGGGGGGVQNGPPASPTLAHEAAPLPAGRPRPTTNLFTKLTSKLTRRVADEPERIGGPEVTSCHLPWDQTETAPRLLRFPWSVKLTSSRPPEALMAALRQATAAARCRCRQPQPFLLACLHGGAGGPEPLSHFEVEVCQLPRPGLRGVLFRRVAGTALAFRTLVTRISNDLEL

Cn1c(=O)n(-c2ccc(C(C)(C)C#N)cc2)c2c3cc(-c4cnc5ccccc5c4)ccc3ncc21 — remaining activity (10 µM): 81%
CC(C)(C)c1nc2c(s1)c1nc(N)ncc1c1ccc(NS(=O)(=O)c3c(F)cccc3F)c(F)c12 — remaining activity (radiometric; 1 µM): 88%
Cc1ccc(C(=O)Nc2ccc(CN3CCN(C)CC3)c(C(F)(F)F)c2)cc1C#Cc1cnc2cccnn12 — remaining activity (23.5 nM): 94%
Cc1sc(C(=O)NC2COC2)cc1-n1cc(NC(=O)Nc2c(F)cccc2Cl)cn1 — remaining activity (10 µM): 108%
Brc1cnc(Nc2cccc(CN3CCOCC3)c2)nc1NCCc1c[nH]cn1 — remaining activity (radiometric; 1 µM): 3%
COc1cc(Nc2cnc(C#N)c(O[C@H](C)CN(C)C)n2)ncc1-c1cnn(C)c1 — remaining activity (radiometric; 1 µM): 105%
NS(=O)(=O)c1ccc(CNc2ccnc(Nc3cccc(NC(=O)N4CCCC4)c3)n2)cc1 — remaining activity (radiometric; 1 µM): 99%
Cc1ccc(Nc2nccc(N(C)c3ccc4c(C)n(C)nc4c3)n2)cc1S(N)(=O)=O — remaining activity (0.5 µM): 98%
Cc1nn(CC(F)(F)F)cc1Nc1nccc(NCCCNC(=O)C2CCC2)n1 — remaining activity (radiometric; 1 µM): 113%
COc1cc(Cl)c(C(=O)N[C@@H](CN[C@H]2CC[C@@H](N)CC2)Cc2ccc(C#N)cc2)cc1-c1ccc(CN[C@H](C)c2ccc(C)cc2)o1 — remaining activity (1 µM): 91%
Cc1nn(CC(F)(F)F)cc1Nc1ncc(C2CC2)c(NCCc2c[nH]cn2)n1 — remaining activity (radiometric; 1 µM): 88%
O=C(Nc1cnn(-c2csc(C(=O)NC3COC3)c2)c1)Nc1c(F)cccc1Cl — remaining activity (5 µM): 97.9%
FC(F)c1nc2ccccc2n1-c1nc(N2CCOCC2)nc(N2CCOCC2)n1 — remaining activity (10 µM): 89%
CC(C)(O)[C@H]1CC[C@H](Nc2ccc3ncc(-c4cccc(C(F)(F)F)c4)n3n2)CC1 — remaining activity (1 µM): 97.8%
Cc1nn(CC(F)(F)F)cc1Nc1nccc(NCc2ccc(S(N)(=O)=O)cc2)n1 — remaining activity (radiometric; 1 µM): 101%
CC(C)(C)c1nc(-c2cccc(NS(=O)(=O)c3c(F)cccc3F)c2F)c(-c2ccnc(N)n2)s1 — remaining activity (radiometric; 1 µM): 84%
